Bioassay records deposited in PubChem BioAssay by several laboratories.
The entries come from a sample that favours hits as a whole.
Calb biofilm kill: clotrimazole potentiators killing C. albicans biofilm, primary screen, 4-compound mixtures. C. albicans biofilm persisters + clotrimazole, fluorescence viability; primary screen in compound mixtures of four per well. inhibition, % at 7.6 µM. 120,000 compounds, 0.02% hits. AID 1242, 2008;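 active = inhibition above 30.3% in the primary screen of four-compound pools, then above 30% when the compound was retested; inconclusive = passed the primary limit but could not be retested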;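 also: compounds exposed to preformed 24 h biofilms for 48 h; 0% = untreated biofilm control and 100% = clotrimazole plus chlorhexidine kill blank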
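Assay system: C. albicans biofilms / Medium: RPMI/MOPS medium, pH 7.0 / Schedule: biofilm formation 24 h, compound exposure 48 h, 37 °C / Measured by: Alamar Blue fluorescence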
ROMK mod: ROMK potassium channel modulators, primary screen, cell-based, thallium flux, MLSMR library; B-score at 10 µM; 130,000 compounds, 2% hits; AID 1918, 2009; Tet-inducible ROMK, thallium flux fluorescence; actives lie on both sides; ATP-sensitive inward rectifier potassium channel 1 (Homo sapiens), P48048;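 active = signal ratio slope over the read window, or its plate-corrected B-score, at least 3 SD from the plate mean, either direction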;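 also: B-score of the F/F0 ratio slope over 7 to 12 s after thallium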
Target sequence (P48048 whole entry, looked up): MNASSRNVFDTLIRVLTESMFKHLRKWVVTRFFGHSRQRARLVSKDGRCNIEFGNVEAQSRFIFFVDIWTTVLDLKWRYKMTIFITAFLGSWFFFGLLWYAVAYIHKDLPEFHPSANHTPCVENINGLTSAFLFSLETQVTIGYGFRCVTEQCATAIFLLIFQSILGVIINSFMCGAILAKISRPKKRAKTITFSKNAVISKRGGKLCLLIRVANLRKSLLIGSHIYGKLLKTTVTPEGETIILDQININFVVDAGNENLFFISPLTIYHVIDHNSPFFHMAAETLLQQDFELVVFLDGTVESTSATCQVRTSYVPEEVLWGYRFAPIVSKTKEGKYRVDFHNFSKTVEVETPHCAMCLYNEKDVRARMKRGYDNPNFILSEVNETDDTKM
ROMK retest: ROMK channel modulator hit retest, confirmation, cell-based, thallium flux, duplicate, resupplied hits; shares compounds with ROMK mod; fluorescence ratio; hits give low values; normalized thallium flux (F/F0 slope) at 10 µM; 3,000 compounds, 54% hits; AID 1917, 2009;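 active = Flux at 10 µM at least 3 SD below or above vehicle control mean in one or both replicates; inconclusive = no clear call, values can overlap the other calls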
The depositor's hits bear a star; ? = inconclusive; nt = no result given.

SMILES	Calb biofilm kill	ROMK mod	ROMK retest
CCOc1cccc(N(C(=O)C2COc3ccccc3O2)C(C(=O)NC2CCCCC2)c2ccc(O)cc2)c1 (configuration not stated)	6.2	-0.149	nt
O=C(/C=C/c1ccccc1)c1ccc2c(c1)OCO2	11.1	0.0461	nt
N#Cc1cc2c(=O)n3ccccc3nc2n(-c2ccccc2Cl)c1=O	0.3	-0.276	nt
Cc1sc2nc(SCC(=O)NCc3ccco3)n(CCc3ccccc3)c(=O)c2c1C	nt	0.346	nt
COc1ccccc1C(=O)NCc1ccccc1	8.3	-0.0676	nt
CCOC(=O)COc1c(Cl)cc(C2NC(=S)NC(c3ccccc3)=C2C(C)=O)cc1OCC (configuration not stated)	-1.7	nt	nt
O=C(/C=C/c1ccc(F)cc1)N1CCCc2ccccc21	-1.7	-2.36*	?
Cc1nc2cc(F)ccc2n1C1CCN(C(=O)c2c(F)cccc2F)CC1	5.4	-0.125	nt
COCCCNC(=O)c1c(N)n(/N=C/c2cccnc2)c2nc3ccccc3nc12	nt	-0.0171	?
COCCOC(=O)/C(=C\c1cc(C(C)(C)C)c(O)c(C(C)(C)C)c1)C(C)=O	18.9	nt	0.0612*
N#C/C(=C\c1ccc(C#N)cc1)C(=O)c1ccccc1	27.8	nt	nt
COc1ccc(S(=O)NC2CCCCC2)c(OC)c1C (configuration not stated)	nt	nt	0.0748
O=C1N=C(N2CCCC2)CN1c1ccccc1	-4.2	1.01	nt
COc1ccc(-n2c(O)c(/C=N/NS(=O)(=O)c3cc(C)ccc3C)c3ccccc3c2=O)cc1OC	8.6	nt	nt
Cc1cc(C)cc(N(C(=O)c2sc(C)nc2C)C(C(=O)NC(C)(C)C)c2ccncc2)c1 (configuration not stated)	14.7	-0.0311	nt
Cc1cc(C(=O)COc2ccc(F)cc2Br)c(C)n1C	7.1	-1.86*	?
CCCN1CCN(C(=S)Nc2ccc([N+](=O)[O-])cc2)CC1	11.5	nt	nt
O=C(OCc1cccc([N+](=O)[O-])c1)c1ccc2ccccc2n1	-8.4	-0.0886	nt
O=C(CC1SCCNC1=O)Nc1cccc([N+](=O)[O-])c1 (configuration not stated)	19.5	nt	nt
Cc1cc(C(=O)COC(=O)c2ccc(Br)o2)c(C)n1C	32.6	-0.463	nt
CCn1cc(C(=O)OCC(=O)OC2CC(C)CCC2C(C)C)c(=O)c2ccc(C)nc21 (configuration not stated)	nt	2.74*	0.0636*
COc1ccc(NC(=O)CSc2nc(C)cc(C)n2)cc1	nt	0.343	nt
Cn1cccc1/C=C1\SC(=S)N(NC(=O)c2cccc(Cl)c2)C1=O	13.0	0.601	nt
Cc1ccc(Oc2c(CO)c(-c3ccccc3)nn2C)cc1	7.5	-0.00403	nt
COc1ccc(CCNc2oc(COc3ccccc3Cl)nc2C#N)cc1OC	nt	nt	0.0668*
SMILES	Calb biofilm kill	ROMK mod	ROMK retest
CCN(CC)S(=O)(=O)c1ccc(N2CCOCC2)c(NC(=O)C23CC4CC(CC(Cl)(C4)C2)C3)c1	13.4	-3.47*	0.0608*
N#C/C(=C\c1ccccc1Cl)C(=O)NC(=O)Oc1ccccc1	nt	-4.29*	0.0461*
Cc1ccc2c(c1)c1c(n2CC(O)CN2CCC(C)CC2)CCCC1 (configuration not stated)	7.9	nt	nt
Cn1c(=O)c2c(nc(N3CCNCC3)n2Cc2ccccc2Cl)n(C)c1=O	7.3	1.6*	0.0795
NNC(=S)Nc1c(F)cc(F)cc1Br	11.4	1.18	nt
CCNS(=O)(=O)c1ccc2c(c1)NCC2	7.5	0.579	nt
O=C(CN1CCN(Cc2ccc(Cl)cc2)CC1)N/N=C/c1c[nH]c2ccccc12	7.5	0.0136	nt
Cc1cc(NC(=S)NC(=O)C2CC2)ccc1Br	10.4	nt	nt
COC(=O)c1ccc2c(=O)n(CCCCCC(=O)NC(C)C)c(=O)[nH]c2c1	15.3	nt	nt
CC(=O)c1c(O)c2ccccc2n(C2CCCCC2)c1=O	14.3	0.156	nt
COC(=O)c1ccc(NC(=O)c2sc3nc(-c4ccccc4)cn3c2C)cc1	nt	nt	?
COc1ccc2[nH]c3c(N4CC(C)OC(C)C4)ncnc3c2c1 (configuration not stated)	nt	-1.07	nt
O=C(CN1C(=O)C2CC=CCC2C1=O)Nc1ccc(S(=O)(=O)Nc2nccs2)cc1 (configuration not stated)	15.7	nt	nt
CCCOC(=O)c1cc(-c2ccc(C=O)o2)ccc1Cl	7.4	nt	0.103*
Cc1cccc(Nc2nc3c(S(=O)(=O)c4ccccc4)nnn3c3ccccc23)c1	9.5	0.00999	0.0816
O=C(Nc1cccc(S(=O)(=O)c2cccc(NC(=O)C3CC3)c2)c1)C1CC1	nt	-0.797	0.074
N#CC1(NC(=O)CN2CCN(S(=O)(=O)c3ccccc3F)CC2)CCCC1	17.9	nt	nt
Cc1ccc(/C(=N\O)c2oc3c(C)c4oc(=O)cc(C)c4cc3c2C)cc1	15.3	2.92*	0.115*
Cc1ccc(N/C(N)=N/c2nc(C)cc(C)n2)cc1	8.9	-0.0831	nt
COc1cc(NCc2ccccc2O)c2ncccc2c1	16.4	-1.51	nt
CNC(=O)c1nnsc1S(=O)(=O)c1ccc(Cl)cc1	20.0	-5.61*	0.0533*
Cc1cccc(CN2CCN(C(=O)CCl)CC2)c1	12.7	nt	nt
CC(=O)c1ccc(NC(=O)Cn2c3ccccc3c3nc(=O)cc(C)n32)cc1	25.0	nt	0.0857
CCC(C)NS(=O)(=O)c1ccc(OCC(=O)N2CCC(C)CC2)cc1 (configuration not stated)	15.0	nt	nt
O=C1N(c2cccc(Cl)c2)C(c2ccc(Cl)cc2)N2CCCN12 (configuration not stated)	9.1	-1.01	nt
SMILES	Calb biofilm kill	ROMK mod	ROMK retest
O=C(Nc1ccc(Cl)cc1)c1cc2c(cc1O)[nH]c1ccccc12	20.6	nt	nt
Cn1c(=O)n(C)c2cc(NS(=O)(=O)c3ccc(C(C)(C)C)cc3)ccc21	6.8	-1.32	nt
Cc1cc(C)nc(/N=C(\N)Nc2ccccc2-c2ccccc2)n1	2.5	-4.82*	0.053*
CC(OC(=O)c1ccncc1)C(=O)Nc1cc(S(=O)(=O)N2CCCCC2)ccc1Cl (configuration not stated)	18.4	-4.76*	0.0682*
CCCCn1cnc2cc(C)c(C)cc21	27.8	-1.14	nt
Cc1ccc(C)c(-n2nnnc2Sc2nnnn2-c2ccccc2)c1	nt	-4.59*	0.0585*
O=C(COc1ccc(Cl)cc1Cl)N1CCCC1	nt	-0.518	nt
Cc1ccc2cc(CCNS(=O)(=O)c3ccc(F)cc3)c(=O)[nH]c2c1C	16.3	nt	nt
CCCCCCCCCCCC(=O)N1CC(=O)NC(=O)C1	15.3	nt	nt
